This is one part of a sample in which hits are shown more often than they occur.
RORa inhibitor: inhibitors of orphan receptor RORA, primary screen, cell-based, luminescence. AID 561, 2006. Nuclear receptor ROR-alpha (Homo sapiens), P35398. CHO-K1 Gal4-RORA LBD luciferase reporter. 65,000 tested, 0.43% active. inhibition, % at 10 µM;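 active means inhibition above the mean of all tested compounds plus 3 SD, cut at about 52% in these data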;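 further: 0% = RORA-transfected cells with DMSO and 100% = mock-transfected cells lacking RORA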
Target sequence (P35398 whole entry, looked up, the tested form may be a part): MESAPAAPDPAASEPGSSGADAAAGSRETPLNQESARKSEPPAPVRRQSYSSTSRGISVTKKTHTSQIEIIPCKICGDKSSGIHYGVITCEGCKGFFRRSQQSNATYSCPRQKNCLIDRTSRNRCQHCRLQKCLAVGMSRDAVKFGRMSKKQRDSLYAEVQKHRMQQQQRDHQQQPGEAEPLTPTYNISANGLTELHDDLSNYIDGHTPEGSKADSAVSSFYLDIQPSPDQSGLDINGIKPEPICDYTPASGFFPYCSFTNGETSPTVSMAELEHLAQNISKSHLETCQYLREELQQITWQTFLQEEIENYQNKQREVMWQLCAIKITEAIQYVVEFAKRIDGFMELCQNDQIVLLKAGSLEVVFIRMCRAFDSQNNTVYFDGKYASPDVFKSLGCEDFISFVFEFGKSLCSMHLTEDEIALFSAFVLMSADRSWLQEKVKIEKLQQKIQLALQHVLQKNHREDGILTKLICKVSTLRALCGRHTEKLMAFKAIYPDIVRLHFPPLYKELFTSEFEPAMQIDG
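Test system: CHO-K1 cells with Gal4-hRORA LBD fusion and pG5-luc reporter / Compound: single concentration per compound, 10 µM final / Schedule: 20 h compound treatment, 37 °C / Signal: luminescence from basal luciferase reporter expression / Read-out: % inhibition / Control set: mock-transfected cells as 100%, +RORA DMSO cells as 0% / Replicates: tested once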
The depositor's hits bear a star.

SMILES	RORa inhibitor
COc1cccc(-n2c(SC)nnc2-c2cnccn2)c1	0.6
Cc1cc(C)n2nc(SCC(=O)c3cc(C)n(-c4cc(C)on4)c3C)nc2n1	55.1*
O=C(C1CCC(=O)N1Cc1ccccc1Cl)N1CCN(c2cccc(Cl)c2)CC1 (centres undefined)	-2.9
CCOc1ccc(OCc2cccc(C(=O)O)c2)cc1	93.8*
CCOC(=O)c1cnc(=O)[nH]c1C	2.7
CSC1=NC(NCCCO)c2c(sc3c2CC(C)(C)OC3)N1 (centres undefined)	-13.2
C=CCSc1nc2ccccc2n1Cc1nnc(-c2cccs2)o1	17.8
COc1ccc(C2CCCN2C(=O)Nc2cccc(C(C)=O)c2)cc1OC (centres undefined)	-4.9
CC(=O)c1ccc(N2CCN(c3ccc(C(F)(F)F)cn3)CC2)cc1	54.5*
COc1ccc(CC(=O)Nc2cccc(-c3nnc(-c4cccc(C)c4)o3)c2)cc1OC	86.6*
COC(=O)c1sc(NC(=O)c2ccoc2C)nc1C	-8.0
CCCCN1c2cc(C)c(O)cc2C(C(=O)OCC)C1C (centres undefined)	5.1
O=C(NCc1ccco1)c1cnn2c(C(F)(F)F)cc(-c3cccs3)nc12	2.3
COc1ccc(CNC(=O)CS(=O)Cc2nc(-c3ccc(C)cc3)oc2C)cc1 (centres undefined)	-0.2
CCOc1ccccc1N(CC(=O)NCC1CCCO1)C(=O)CCC(=O)Nc1ccccn1 (centres undefined)	-14.1
O=C(Nc1cccc(Br)c1)c1ccn[nH]1	-54.2
Cc1cc(C)n2nc(SCC(=O)NCc3ccco3)nc2n1	-10.1
COc1ccc(C(=O)Cn2c(N3CCOCC3)nc3ccccc32)cc1OC	19.3
C(=N\n1cnnc1)/c1ccc(OC2CSC2)cc1	-20.3
O=C(Nc1cnc2sc3c(n2c1=O)CCCC3)c1ccc(F)cc1	-40.2
O=C(CSCC(=O)NCc1ccco1)NCc1ccco1	8.5
C=CCNC(=O)c1ccccc1NC(=O)c1ccccc1	19.0
Cc1cc(C)n2nc(SCc3cc(=O)n4ccccc4n3)nc2n1	-11.0
O=C1CCn2nc(-c3ccc(Cl)cc3)cc2N1	-61.3
CCOc1ccc(-c2cc(C(=O)NCCCN3CCN(CC)CC3)c3ccccc3n2)cc1	-31.8
SMILES	RORa inhibitor
COc1cc(C(=O)NC2=NCCS2)ccc1OCc1c(C)noc1C	5.2
CCCC(=O)Nc1ccc(C(=O)N2CCCC2)cc1	6.1
CCOC(=O)c1cnn(-c2ccccn2)c1N	-53.0
O=C1CCC/C1=c1\s/c(=C\c2cccnc2)c(=O)n1-c1ccccc1	9.7
Cc1ccc(-n2ncc3c2ncn2c(C)nnc32)cc1C	-59.5
Cn1c(=O)[nH]c(=O)c2c1nc(Sc1nc3ccccc3s1)n2Cc1ccccc1	-4.1
Cc1cc(-n2c(C)cc(C(=O)CSc3ncnc4ccccc34)c2C)no1	63.6*
Cc1cccc(NC(=O)CSc2nnc(-c3cc(C)n(-c4ccccc4)c3C)o2)c1C	62.8*
CS(=O)(=O)c1nc(-c2ccco2)cc(C(F)(F)F)n1	54.3*
CC(=O)N1CCc2cc(S(=O)(=O)NCCC3=CCCCC3)ccc21	56.8*
CCN(CC)S(=O)(=O)c1ccc2c(c1)c(=O)c(C(=O)N1CCN(c3ccccc3)CC1)cn2C	0.4
CCOc1ccc2oc(-c3ccccc3)c(C(=O)O)c2c1	-3.8
COc1cccc(Nc2nc(-c3sc(N)nc3C)cs2)c1	-26.7
O=C(COc1ccc(Cl)cc1)NCc1nnc(SCC(=O)NCCc2ccccc2)o1	9.9
COc1ccc(-c2cc3nc4n(c(=O)c3s2)CCOC4)cc1	60.2*
CCCCc1ccc(NC(=O)C2CCN(S(C)(=O)=O)CC2)cc1	5.9
Cc1[nH]c2ccc(-c3nnc(SCC(=O)c4ccccc4F)o3)cc2c1C	-6.9
COc1cccc(CN(C(=O)c2cc3ccccc3oc2=O)C2CC2)c1	-52.4
O=C(NC(Cc1ccccc1)c1nc2ccccc2[nH]1)C1CC(=O)N(c2ccc3c(c2)OCCO3)C1 (centres undefined)	8.5
Cc1cccn2c(=O)c3cc(C(=O)N4CCN(c5ccccc5)CC4)n(C)c3nc12	8.9
COc1ccc(S(=O)(=O)N(C)CC(=O)N2CCC(C)CC2)cc1Cl	14.8
Cc1nnc(SCC(=O)NCCc2ccccc2)[nH]c1=O	7.1
CCC(C)(C(=O)NC1CCCCC1)N(C(=O)c1cnccn1)c1c(C)n(C)n(-c2ccccc2)c1=O (centres undefined)	1.0
Cc1cc(C(=O)CSc2nc3ccccc3[nH]2)c(C)n1C	-59.3
CCC(C)NC(=O)c1cc(-c2ccc(OC)cc2)on1 (centres undefined)	-59.9
SMILES	RORa inhibitor
Cc1ccc(S(=O)(=O)N(C)Cc2ccc(-c3nnc4n3CCC4)cc2)cc1	13.5
COc1ccc(OCc2cccc(C(=O)O)c2)cc1	94.1*
CN(C)c1ccc(-c2nn3c(-c4ccccc4Cl)nnc3s2)cc1	11.5
O=C(O)c1ccc(COc2ccc(CO)cc2Cl)cc1	-4.9
O=C(CSc1nnc(COc2cccc3cccnc23)o1)N1CCc2ccccc21	58.8*
CCN(C(=O)c1cccs1)c1nnc(-c2ccncc2)s1	-0.2
CCCCc1ccc(C2C(C#N)=C(N)SC(N)=C2C#N)s1	-8.0
CCOCCn1c(CN(Cc2ccccc2)Cc2ccccc2)nc2c1c(=O)n(C)c(=O)n2C	-2.1
Cc1occc1-c1nnc(SCC(=O)N2c3ccccc3CCc3ccccc32)n1C	6.1
O=S(=O)(NC1CC2CCC1C2)c1ccc(Br)s1 (centres undefined)	13.3
CCOC(=O)C(C(=O)OCC)C(CC(=O)C1CC1)c1ccccc1 (centres undefined)	6.7
Cc1cc(C(F)(F)F)c2c(N)c(C(=O)Nc3cc(C)on3)sc2n1	-7.4
CSC1=C(C#N)C(C)CC(=O)N1 (centres undefined)	-0.2
C=CCN(CC(=O)NCc1ccccc1)C(=O)c1csnn1	13.0
COc1ccc(CCNC(=O)c2nnn(CC(=O)Nc3ccccc3)c2N)cc1OC	-2.2
CC1=CCC(COC(=O)Nc2ccccc2)CC1 (centres undefined)	-89.9
CS(=O)c1nc(-c2ccc(Br)cc2)cc(-c2ccccc2)c1C#N (centres undefined)	57.5*
Clc1ccc(OCCN2CCN(c3ncnc4sccc34)CC2)cc1	80.9*
Cc1cccc(C)c1NC(=O)c1cc(S(=O)(=O)N2CCOCC2)ccc1F	-2.6
CC(C)[C@H](NC(=O)[C@@H]1CSCN1C(=O)OC(C)(C)C)C(=O)NCC1CCC(C(=O)O)CC1 (some centres undefined)	1.0
CCCCC(=O)NC(Nc1ccc(C)cn1)(C(=O)OCC)C(F)(F)F (centres undefined)	22.3
Cc1ccc(C)c(-n2c(Cc3cc(=O)[nH]c(=O)[nH]3)nnc2SCC(=O)NCC2CCCO2)c1 (centres undefined)	-1.7
CCOC(=O)Cc1csc(SCc2nc3ccccc3c(=O)[nH]2)n1	-18.0
COc1cccc2sc(Nc3nc(-c4ccccn4)cs3)nc12	68.7*
O=C(C1CC(=O)N(c2ccccc2)C1)N1CCN(C2=NS(=O)(=O)c3ccccc32)CC1 (centres undefined)	7.7
SMILES	RORa inhibitor
O=C(NCc1ccco1)c1ccc2nc3sc4c(c3c(=O)n2c1)CCCC4	56.0*
COc1ccc(Nc2nc(N3CCCC3)c3ccccc3n2)cc1	10.0
Cc1cccc(C)c1OCc1nnc(SCC(=O)Nc2ccccc2F)o1	10.5
COc1ccc(CN(CC(=O)NCC2CCCO2)C(=O)CCC(=O)Nc2cc(C)ccn2)cc1 (centres undefined)	-9.0
COc1ccc(Cl)cc1NC(=O)c1cnc2n(c1=O)CCS2	-8.4
COc1cccc(NC(=O)Cn2c(SCC(=O)N3CCOCC3)nc3ccccc32)c1	-16.7
